{"data": "Assay results gathered from unrelated publications", "target": "Serine/threonine-protein kinase 3 (STK3, Homo sapiens, UniProt Q13188)", "Residues used in one study (Q13188 1-491)": "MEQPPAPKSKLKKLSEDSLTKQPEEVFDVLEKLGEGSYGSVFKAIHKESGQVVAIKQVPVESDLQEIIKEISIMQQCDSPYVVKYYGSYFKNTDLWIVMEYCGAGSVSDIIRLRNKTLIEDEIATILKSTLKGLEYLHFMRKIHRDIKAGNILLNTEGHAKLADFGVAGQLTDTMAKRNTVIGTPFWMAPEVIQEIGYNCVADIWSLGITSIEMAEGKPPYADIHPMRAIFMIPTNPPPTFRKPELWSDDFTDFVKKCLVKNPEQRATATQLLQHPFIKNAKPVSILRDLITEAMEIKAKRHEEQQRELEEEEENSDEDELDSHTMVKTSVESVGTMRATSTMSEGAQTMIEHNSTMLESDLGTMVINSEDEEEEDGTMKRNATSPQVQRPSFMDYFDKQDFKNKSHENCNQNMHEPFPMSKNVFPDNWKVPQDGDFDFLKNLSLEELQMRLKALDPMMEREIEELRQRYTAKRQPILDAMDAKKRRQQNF", "note": "Protocols differ between the studies behind these lines."}
{"SMILES": "N[C@@H]1CCN(c2nccc(-c3cnn4ncccc34)n2)C1", "observed": "binding", "tested at": "1 µM", "remaining binding [%]": 98}
{"SMILES": "CNC(=O)[C@@H]1CC[C@@H](n2c(-c3ccc4cnccc4c3)nc3ccc(C(=O)NCc4cccc(C(N)=O)c4)cc32)C1", "observed": "binding", "technique": "competition with immobilised ligand", "tested at": "1 µM", "remaining binding [%]": 100}
{"SMILES": "CNC(=O)Nc1ccc2c(c1)[C@@]1(CC2)OC(=O)N(CC(=O)N(Cc2ccc(F)cc2)[C@@H](C)C(F)(F)F)C1=O", "observed": "cell-free assay", "technique": "competition with immobilised ligand", "tested at": "1 µM", "remaining binding [%]": 97}
{"SMILES": "O=C(Nc1c[nH]nc1C(=O)NC1CCNCC1)c1cc(F)cc(F)c1", "observed": "binding", "technique": "competition with immobilised ligand", "tested at": "1 µM", "remaining binding [%]": 100}
{"SMILES": "O=C(c1ccc(Nc2ncc(Cl)c(-c3ccc(Cl)s3)n2)cc1)N1CCC(N2CCCC2)CC1", "observed": "binding", "technique": "competition with immobilised ligand", "tested at": "1 µM", "remaining binding [%]": 16}
{"SMILES": "CN(c1ccnc(CNc2nc(Nc3ccc4c(c3)CC(=O)N4)ncc2C(F)(F)F)n1)S(C)(=O)=O", "observed": "cell-free assay", "technique": "competition with immobilised ligand", "tested at": "1 µM", "remaining binding [%]": 46}
{"SMILES": "C=CC(=O)N1CCC(C(=O)NCC(=O)N2CCN(c3nc(-c4cnc(N)nc4C(F)F)nc(N4CCOCC4)n3)CC2)CC1", "observed": "binding", "technique": "competition with immobilised ligand", "tested at": "1 µM", "remaining binding [%]": 97}
{"SMILES": "Cc1cnn2ncc(-c3ccnc(N(C)C)n3)c2c1", "observed": "binding", "tested at": "1 µM", "remaining binding [%]": 100}
{"SMILES": "CC(=O)Nc1c(C(C)=O)c(=O)n(C)c2nc(-c3ccc(Cl)cc3Cl)c(-c3ccc(Cl)cc3)cc12", "observed": "cell-free assay", "technique": "competition with immobilised ligand", "tested at": "1 µM", "remaining binding [%]": 100}
{"SMILES": "O=C(NCCCN1CCOCC1)c1ccc(Nc2ncc(Cl)c(-c3ccc(Cl)s3)n2)cc1", "observed": "binding", "technique": "competition with immobilised ligand", "tested at": "1 µM", "remaining binding [%]": 12}
{"SMILES": "CN(C)c1nccc(-c2cnn3ncccc23)n1", "observed": "binding", "tested at": "1 µM", "remaining binding [%]": 100}
{"SMILES": "FC(F)(F)Oc1cccc(-c2cnc3ccc(-c4ccncc4)nn23)c1", "observed": "cell-free assay", "technique": "competition with immobilised ligand", "tested at": "5 µM", "remaining binding [%]": 58}
{"SMILES": "COc1cnc(Nc2cccc(S(N)(=O)=O)c2)nc1N1CCN(c2ccccc2)CC1", "observed": "binding", "technique": "competition with immobilised ligand", "tested at": "1 µM", "remaining binding [%]": 95}
{"SMILES": "c1cnn2ncc(-c3ccnc(N4CCC45COC5)n3)c2c1", "observed": "binding", "tested at": "1 µM", "remaining binding [%]": 81}
{"SMILES": "O=C(c1ccc(Nc2ncc(Cl)c(-c3cc4ccccc4s3)n2)cc1)N1CCC(N2CCCC2)CC1", "observed": "binding", "technique": "competition with immobilised ligand", "tested at": "1 µM", "remaining binding [%]": 65}
{"SMILES": "CC1CCCN1c1nccc(-c2cnn3ncccc23)n1 (stereo not shown)", "observed": "binding", "tested at": "1 µM", "remaining binding [%]": 100}
{"SMILES": "CC(C)(O)c1cncc(-c2nc3ccc(F)cc3n2C2CC2)c1", "observed": "cell-free assay", "technique": "competition with immobilised ligand", "tested at": "1 µM", "remaining binding [%]": 100}
{"SMILES": "F[C@@H]1CCN(c2nccc(-c3cnn4ncccc34)n2)C1", "observed": "binding", "tested at": "1 µM", "remaining binding [%]": 100}
{"SMILES": "O=C(Nc1cccnn1)N1CC(C/C=C/c2cncc(Oc3ccc(C(F)(F)F)cn3)n2)C1", "observed": "cell-free assay", "technique": "competition with immobilised ligand", "tested at": "1 µM", "remaining binding [%]": 80}
{"SMILES": "Nc1ncc2c(n1)-c1c([nH]c3ccc(C#CC4CC4)cc13)CCCC2", "observed": "binding", "technique": "competition with immobilised ligand", "tested at": "1 µM", "remaining binding [%]": 87}
{"SMILES": "COc1cc(-c2cn(C3CCc4ccccc4N(CC(F)(F)F)C3=O)nn2)ccc1-n1ccc(C)n1 (stereo not shown)", "observed": "cell-free assay", "technique": "competition with immobilised ligand", "tested at": "1 µM", "remaining binding [%]": 84}
{"SMILES": "C[C@@H]1CCN(c2nccc(-c3cnn4ncccc34)n2)C1", "observed": "binding", "tested at": "1 µM", "remaining binding [%]": 100}
